Data from article PMC65698 (BMC Pharmacology, 2002).

Tests used:
HL-60 cells [1] = assay: HL-60 cell differentiation assay; type: cell-based, human
Method in brief: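 HL-60 cells grown in RPMI-1640 with 15% FBS, 50 U/mL penicillin and 0.5 mg/mL streptomycin; subcultured and treated at 2 × 10^5 cells/mL. Test compound added in DMSO or ethanol, with no media change or washout; 1 μM retinoic acid used as a reference retinoid. Aliquots mixed 1:1 with a solution of 1.0% BSA, 0.2% NBT and 1.0 μg/mL TPA, then incubated 45 min at 37°C. Purple-precipitate-positive cells scored by bright-field microscopy in a counting chamber; two observers each counted two fields of ≥200 cells per well.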

[2] = HPLC assay for stability of retinal in culture media; type: physicochemical; conditions: 10 μM retinal in RPMI 1640 plus 15% fetal bovine serum, 37°C, day 6, no cells
Method in brief: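 Retinal (10 μM) incubated in cell-free RPMI 1640 with 15% FBS at 37°C for six days. Media sampled every 24 h and extracted with 50% butanol:50% acetonitrile (v/v): vortexed 60 s, centrifuged 2 min at 16,000 × g. Organic layer diluted 1:5 in acetonitrile and run on reverse-phase C18 HPLC. Retinal and retinoic acid detected at 360 nm (retention 10.0 and 7.7 min).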

L1210/CPA cells = conditions: 50 μM DEAB in vitro; cited from earlier work
mouse ALDH1A1 = molecular target: T1, mouse ALDH1A1 (Mus musculus, UniProt P24549); type: biochemical; conditions: IC50 of DPAB, substrate propanal, 1 mM NAD, pH 8.4, mean ± average deviation
T1 sequence (P24549 1-501): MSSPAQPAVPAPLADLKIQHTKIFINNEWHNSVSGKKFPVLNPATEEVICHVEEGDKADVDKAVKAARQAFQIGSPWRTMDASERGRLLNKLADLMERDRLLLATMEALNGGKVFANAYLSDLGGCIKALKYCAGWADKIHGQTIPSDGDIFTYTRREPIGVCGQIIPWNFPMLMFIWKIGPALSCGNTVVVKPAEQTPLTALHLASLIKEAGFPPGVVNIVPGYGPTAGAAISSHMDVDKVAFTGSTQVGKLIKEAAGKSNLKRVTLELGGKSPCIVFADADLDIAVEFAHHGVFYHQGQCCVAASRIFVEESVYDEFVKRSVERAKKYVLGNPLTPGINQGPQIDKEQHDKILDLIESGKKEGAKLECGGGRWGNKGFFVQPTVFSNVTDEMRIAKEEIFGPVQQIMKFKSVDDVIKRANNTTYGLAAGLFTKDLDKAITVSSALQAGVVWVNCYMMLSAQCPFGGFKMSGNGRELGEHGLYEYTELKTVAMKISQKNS

human ALDH1A1 = molecular target: T2, human ALDH1A1 (Homo sapiens, UniProt P00352); type: biochemical; conditions: IC50 of DPAB, substrate propanal, 1 mM NAD, pH 8.4, mean ± average deviation
T2 sequence (P00352 1-501): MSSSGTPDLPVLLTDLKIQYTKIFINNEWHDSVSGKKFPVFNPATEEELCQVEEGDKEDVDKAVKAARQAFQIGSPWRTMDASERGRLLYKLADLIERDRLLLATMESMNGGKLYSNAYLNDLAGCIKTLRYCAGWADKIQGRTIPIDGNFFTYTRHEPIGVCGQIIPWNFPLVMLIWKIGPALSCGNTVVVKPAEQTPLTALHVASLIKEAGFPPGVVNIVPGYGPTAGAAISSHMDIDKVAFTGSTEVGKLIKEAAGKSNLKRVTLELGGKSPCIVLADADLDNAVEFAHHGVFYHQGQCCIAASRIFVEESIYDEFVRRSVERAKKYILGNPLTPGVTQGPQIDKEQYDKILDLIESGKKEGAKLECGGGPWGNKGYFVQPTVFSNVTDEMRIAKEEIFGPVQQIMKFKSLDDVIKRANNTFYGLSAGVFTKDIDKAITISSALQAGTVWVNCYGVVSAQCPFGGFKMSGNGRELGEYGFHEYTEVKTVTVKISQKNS

HL-60 cells [3] = assay: HL-60 cell survival by Trypan blue dye exclusion; type: cell-based, human; conditions: up to 144 hours
Method in brief: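 HL-60 cells grown in RPMI-1640 with 15% FBS and penicillin/streptomycin, seeded at 2 × 10^5 cells/mL. Exposed to test compound (in DMSO or ethanol) for up to 144 h without media replacement or washout. Survival assessed by Trypan blue dye exclusion.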

ALDH1A1 = conditions: dipropyl vs diethyl analog; cited from earlier work

With `CC1=C(/C=C/C(C)=C/C=C/C(C)=C/C(=O)O)C(C)(C)CCC1` [retinoic acid, all-trans retinoic acid] the “Cells differentiated to granulocytes (positive NBT staining)” value (HL-60 cells [1]; continuous exposure to 1 μM for 96 hours) was roughly 40%.
In the case of `CC1=C(/C=C/C(C)=C/C=C/C(C)=C/C=O)C(C)(C)CCC1` [all-trans retinal], the “Differentiation expressed as equivalent retinoic acid concentration” value (HL-60 cells [1]; exposure to 1 μM for 96 hours) is reported as 0.05 to 0.1 µM and the “Retinal oxidized to retinoic acid in culture media” value [2] is reported as “less than 1%”.
In the case of `CCN(CC)c1ccc(C=O)cc1` [DEAB, 4-(N, N-diethylamino) benzaldehyde], the “Effect on resistance of L1210/CPA cells to 4-HC” value (L1210/CPA cells) is listed as “abolished the tumor cells' resistance to 4-HC”.
With `CCCN(CCC)c1ccc(C=O)cc1` [DPAB, 4-(N,N-dipropylamino)benzaldehyde] the IC50 (mouse ALDH1A1) was 0.04 ± 0.01 µM, the IC50 (human ALDH1A1) was 0.14 ± 0.04 µM and the “Effect on induction of differentiation by retinoic acid” value (HL-60 cells [1]; 1 μM retinoic acid + 50 μM DPAB) was “did not alter the induction of differentiation by retinoic acid”. For the same compound, the “Effect on cell viability” value (HL-60 cells [3]) was “nor did it affect cell viability” and the “Efficacy for inhibition of ALDH1A1 relative to DEAB” value (ALDH1A1) was 10 fold.
